Here are results for ten molecules from ChEMBL document CHEMBL1150123, “Constituents of the twigs of Hernandia ovigera that inhibit the transformation of JB6 murine epidermal cells” (J Nat Prod, 2002).

≈ marks a conversion by molar mass, not a printed value.

The term IC50 denotes the concentration that inhibits the measured activity by half.

The nature of assay [1]: Inhibition of 12-O-tetradecanoylphorbol 13-acetate-induced transformation of mouse JB6 cells after 14 days by soft agar assay. It is filed as functional, cell-based.
The nature of assay [2]: Cytotoxicity against mouse JB6 cells after 3 days by trypan blue staining. The class given is cell-based. As to conditions: JB6, 72 h. The gist of the method:
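JB6 cells at 1×10^4 cells/mL were preincubated 24 h, then exposed to a range of test-compound concentrations for 3 days. Trypsinized cells were mixed with 0.4% trypan blue, and percent viability was scored microscopically.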

Assay [3] is described as follows: Ratio of IC50 for mouse JB6 cells to IC50 for inhibition of 12-O-tetradecanoylphorbol 13-acetate-induced transformation of mouse JB6 cells. In outline:
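Ratio of two IC50s. The first is trypan blue cytotoxicity: JB6 cells, 24 h preincubation, 3-day exposure. The second is soft-agar transformation: TPA-sensitive P+ JB6 cells in 0.5% agar with TPA plus compound, triplicate wells, 14 days at 37 °C. Colonies of ≥15 cells were counted in three 0.25 cm² areas. Frequency is relative to TPA and 0.1% DMSO controls.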

Take `COc1cc(C[C@H]2C(=O)OC[C@@H]2Cc2cc(OC)c3c(c2)OCO3)cc(OC)c1OC`: the IC50 in assay [1] was more than 4 mg/L.
In the case of `COc1cc([C@@H]2c3cc4c(cc3[C@H](OC(C)=O)[C@H]3COC(=O)[C@@H]23)OCO4)cc(OC)c1OC`, the concentration for half-maximal inhibition (IC50) in assay [1] was determined as 0.15 mg/L (≈ 0.329 µM); in assay [2], 1.2 mg/L (≈ 2.63 µM). The “Ratio IC50” value in assay [3] was found to be 10.
As to `COc1cc2c(cc1OC)C(=O)N(C)CC2`, the half-maximal inhibitory concentration (IC50) in assay [1] was more than 4 mg/L.
On to `COc1cc([C@@H]2c3c(cc4c(c3OC)OCO4)[C@H](OC(C)=O)[C@H]3COC(=O)[C@@H]23)cc(OC)c1OC`, for which the concentration for half-maximal inhibition (IC50) in assay [1] is more than 4 mg/L.
On the same count and under the same terms, in the case of `COc1cc([C@H]2OC[C@H]3[C@@H]2CO[C@@H]3c2cc(OC)c(OC)c(OC)c2)cc(OC)c1OC` it was more than 4 mg/L.
Same read-out and setting: in the case of `COc1cc([C@@H]2OC[C@@H]3C(=O)OC[C@@H]32)cc(OC)c1OC` [CARUILIGNAN C] it was more than 4 mg/L.
With `COc1cc([C@H]2OC[C@H]3[C@@H]2CO[C@H]3c2cc(OC)c(OC)c(OC)c2)cc(OC)c1OC` [EPIYANGAMBIN], the 50% inhibitory concentration (IC50) in assay [1] was 0.4 mg/L (≈ 0.896 µM); in assay [2] it was 5.7 mg/L (≈ 12.8 µM). In addition, the “Ratio IC50” value in assay [3] came to 10.
On to `COc1ccc([C@@H]2OC[C@@H]3[C@H]2CO[C@@H]3c2cc(OC)c(OC)c(OC)c2)cc1OC`, for which the IC50 in assay [1] is more than 4 mg/L.
Still for that read-out and setting: in the case of `COc1cc([C@@H]2OC[C@H]3[C@@H]2CO[C@H]3c2cc(OC)c3c(c2)OCO3)cc(OC)c1OC` [DIASESARTEMIN] it was more than 4 mg/L.
On the same count and under the same terms, in the case of `COc1cc(C[C@H]2C(=O)OC[C@@H]2Cc2ccc3c(c2)OCO3)cc(OC)c1OC` it was more than 4 mg/L.
